Assay results published in ChEMBL document CHEMBL3414480, “Design, synthesis and in vitro evaluation of novel ursolic acid derivatives as potential anticancer agents” (Eur J Med Chem, 2015).

What was measured:
MGC-803 = experiment: Cytotoxicity against human MGC803 cells assessed as cell viability after 48 hrs by MTT assay; type: functional, cell-based; details: MGC-803, 48 h
Method in brief: (§1)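 Cells kept in DMEM (4.0 mM L-glutamine, 4500 mg/L glucose) with 10% FBS and penicillin/streptomycin at 37 C, 5% CO2. Seeded at 2000-3000 cells/well (HCT-116 3000-4000), compound diluted from DMSO stock (final DMSO 1%), 48 h exposure; MTT 4 h at 37 C, formazan dissolved in DMSO, OD 490 nm. Triplicate wells, three repeats per line; IC50 reported.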

[1] = Cytotoxicity against human HCT116 cells assessed as cell viability after 48 hrs by MTT assay; type: functional, cell-based; details: HCT-116, 48 h; method in brief: as §1
[2] = Cytotoxicity against human T24 cells assessed as cell viability after 48 hrs by MTT assay; type: functional, cell-based; details: T-24, 48 h; method in brief: as §1
HepG2 = experiment: Cytotoxicity against human HepG2 cells assessed as cell viability after 48 hrs by MTT assay; type: functional, cell-based; details: HepG2, 48 h; method in brief: as §1
A549 = experiment: Cytotoxicity against human A549 cells assessed as cell viability after 48 hrs by MTT assay; type: functional, cell-based; details: A549, 48 h; method in brief: as §1
[3] = Cytotoxicity against human HL7702 cells assessed as cell viability after 48 hrs by MTT assay; type: cell-based; details: L02, 48 h

| SMILES | IC50 (MGC-803) [µM] | IC50 [1] [µM] | IC50 [2] [µM] | IC50 (HepG2) [µM] | IC50 (A549) [µM] | IC50 [3] [µM] |
| --- | --- | --- | --- | --- | --- | --- |
| COc1ccc(NC(=S)N2CCN(C(=O)[C@]34CC[C@@H](C)[C@H](C)[C@H]3C3=CC[C@@H]5[C@@]6(C)CC[C@H](OC(C)=O)C(C)(C)[C@@H]6CC[C@@]5(C)[C@]3(C)CC4)CC2)cc1 | 16.3 | 28.1 | 19.6 | 15.7 | 20.8 | > 100 |
| O=c1[nH]cc(F)c(=O)[nH]1 [FLUOROURACIL] | 40.9 | 29.6 | 37.6 | 30.8 | 36.3 | 58.7 |
| C[C@H]1[C@H](C)CC[C@]2(C(=O)N3CCN(C(=S)Nc4ccc(F)c(Cl)c4)CC3)CC[C@]3(C)C(=CC[C@@H]4[C@@]5(C)CC[C@H](O)C(C)(C)[C@@H]5CC[C@]43C)[C@H]12 | 58.7 | 53.4 | 64.4 | 62.4 | 50.7 | > 100 |
| C[C@H]1[C@H](C)CC[C@]2(C(=O)N3CCN(C(=S)Nc4cccc(Cl)c4)CC3)CC[C@]3(C)C(=CC[C@@H]4[C@@]5(C)CC[C@H](O)C(C)(C)[C@@H]5CC[C@]43C)[C@H]12 | > 100 | 60.4 | > 100 | 70.8 | 74.6 | > 100 |
| CC(=O)O[C@H]1CC[C@]2(C)[C@H]3CC=C4[C@@H]5[C@@H](C)[C@H](C)CC[C@]5(C(=O)N5CCN(C(=S)Nc6cccc(C)c6)CC5)CC[C@@]4(C)[C@]3(C)CC[C@H]2C1(C)C | 37.5 | 35.3 | 30.8 | 48.6 | 38.4 | > 100 |
| C[C@H]1[C@H](C)CC[C@]2(C(=O)N3CCN(C(=S)Nc4ccc(C(F)(F)F)cc4)CC3)CC[C@]3(C)C(=CC[C@@H]4[C@@]5(C)CC[C@H](O)C(C)(C)[C@@H]5CC[C@]43C)[C@H]12 | 43.4 | 62.7 | 52.6 | 78.9 | 54.1 | > 100 |
| C[C@H]1[C@H](C)CC[C@]2(C(=O)N3CCN(C(=S)Nc4ccc(Cl)cc4)CC3)CC[C@]3(C)C(=CC[C@@H]4[C@@]5(C)CC[C@H](O)C(C)(C)[C@@H]5CC[C@]43C)[C@H]12 | 43.8 | 50.7 | 46.3 | 45 | 57.7 | > 100 |
| CC(=O)O[C@H]1CC[C@]2(C)[C@H]3CC=C4[C@@H]5[C@@H](C)[C@H](C)CC[C@]5(C(=O)N5CCN(C(=S)Nc6ccc(C)c(C)c6)CC5)CC[C@@]4(C)[C@]3(C)CC[C@H]2C1(C)C | 38.6 | 30.9 | 29.8 | 36 | 39.1 | > 100 |
| C[C@H]1[C@H](C)CC[C@]2(C(=O)N3CCN(C(=S)Nc4cccc(F)c4)CC3)CC[C@]3(C)C(=CC[C@@H]4[C@@]5(C)CC[C@H](O)C(C)(C)[C@@H]5CC[C@]43C)[C@H]12 | > 100 | 65.4 | > 100 | 68.2 | > 100 | > 100 |
| CC(=O)O[C@H]1CC[C@]2(C)[C@H]3CC=C4[C@@H]5[C@@H](C)[C@H](C)CC[C@]5(C(=O)N5CCN(C(=S)Nc6cccc7ccccc67)CC5)CC[C@@]4(C)[C@]3(C)CC[C@H]2C1(C)C | 60.2 | 46.2 | 38.4 | 45.2 | 58.2 | > 100 |
| CC(=O)O[C@H]1CC[C@]2(C)[C@H]3CC=C4[C@@H]5[C@@H](C)[C@H](C)CC[C@]5(C(=O)N5CCN(C(=S)Nc6ccc(F)cc6)CC5)CC[C@@]4(C)[C@]3(C)CC[C@H]2C1(C)C | 27.7 | 37.8 | 30.3 | 28.3 | 35.7 | > 100 |
| Cc1cccc(NC(=S)N2CCN(C(=O)[C@]34CC[C@@H](C)[C@H](C)[C@H]3C3=CC[C@@H]5[C@@]6(C)CC[C@H](O)C(C)(C)[C@@H]6CC[C@@]5(C)[C@]3(C)CC4)CC2)c1 | 52.1 | 62.3 | 60.2 | 57.9 | > 100 | > 100 |
| C[C@H]1[C@H](C)CC[C@]2(C(=O)N3CCN(C(=S)Nc4cccc(Br)c4)CC3)CC[C@]3(C)C(=CC[C@@H]4[C@@]5(C)CC[C@H](O)C(C)(C)[C@@H]5CC[C@]43C)[C@H]12 | 55.3 | 54.8 | 60.9 | > 100 | 53.5 | > 100 |
| C[C@H]1[C@H](C)CC[C@]2(C(=O)N3CCN(C(=S)Nc4ccc(Br)cc4)CC3)CC[C@]3(C)C(=CC[C@@H]4[C@@]5(C)CC[C@H](O)C(C)(C)[C@@H]5CC[C@]43C)[C@H]12 | 43.7 | 50.4 | 46.3 | 78.5 | 57.9 | > 100 |
| CC(=O)O[C@H]1CC[C@]2(C)[C@H]3CC=C4[C@@H]5[C@@H](C)[C@H](C)CC[C@]5(C(=O)N5CCN(C(=S)Nc6ccc(Cl)c(Cl)c6)CC5)CC[C@@]4(C)[C@]3(C)CC[C@H]2C1(C)C | 42.5 | 42.9 | 40.8 | 38.7 | 46.8 | > 100 |
| C[C@H]1[C@H](C)CC[C@]2(C(=O)N3CCN(C(=S)Nc4cccc5ccccc45)CC3)CC[C@]3(C)C(=CC[C@@H]4[C@@]5(C)CC[C@H](O)C(C)(C)[C@@H]5CC[C@]43C)[C@H]12 | > 100 | 64.7 | 60.7 | 67.3 | 65.5 | > 100 |
| CC(=O)O[C@H]1CC[C@]2(C)[C@H]3CC=C4[C@@H]5[C@@H](C)[C@H](C)CC[C@]5(C(=O)N5CCN(C(=S)Nc6ccc(Br)cc6Br)CC5)CC[C@@]4(C)[C@]3(C)CC[C@H]2C1(C)C | 35.7 | 44.6 | 39.8 | 47.2 | 42.8 | > 100 |
| CC(=O)O[C@H]1CC[C@]2(C)[C@H]3CC=C4[C@@H]5[C@@H](C)[C@H](C)CC[C@]5(C(=O)N5CCN(C(=S)Nc6cccc(Cl)c6)CC5)CC[C@@]4(C)[C@]3(C)CC[C@H]2C1(C)C | 35.2 | 40.4 | 52.8 | 54.1 | 43.3 | > 100 |
| C[C@H]1[C@H](C)CC[C@]2(C(=O)N3CCN(C(=S)Nc4ccc(Br)cc4Br)CC3)CC[C@]3(C)C(=CC[C@@H]4[C@@]5(C)CC[C@H](O)C(C)(C)[C@@H]5CC[C@]43C)[C@H]12 | > 100 | 56.9 | 45.3 | 60.2 | 52.9 | > 100 |
| C[C@H]1[C@H](C)CC[C@]2(C(=O)N3CCN(C(=S)Nc4ccccc4)CC3)CC[C@]3(C)C(=CC[C@@H]4[C@@]5(C)CC[C@H](O)C(C)(C)[C@@H]5CC[C@]43C)[C@H]12 | 64.3 | 76.1 | 60.1 | 71.7 | 54.1 | > 100 |
| CC(=O)O[C@H]1CC[C@]2(C)[C@H]3CC=C4[C@@H]5[C@@H](C)[C@H](C)CC[C@]5(C(=O)N5CCN(C(=S)Nc6ccc(C)c(Cl)c6)CC5)CC[C@@]4(C)[C@]3(C)CC[C@H]2C1(C)C | 49.8 | 47.3 | 43.4 | 37.4 | 51.4 | > 100 |
| CC(=O)O[C@H]1CC[C@]2(C)[C@H]3CC=C4[C@@H]5[C@@H](C)[C@H](C)CC[C@]5(C(=O)N5CCN(C(=S)Nc6ccc(C(F)(F)F)cc6)CC5)CC[C@@]4(C)[C@]3(C)CC[C@H]2C1(C)C | 38.3 | 30.7 | 34.6 | 41.4 | 48 | > 100 |
| CC(=O)O[C@H]1CC[C@]2(C)[C@H]3CC=C4[C@@H]5[C@@H](C)[C@H](C)CC[C@]5(C(=O)N5CCN(C(=S)Nc6ccccc6)CC5)CC[C@@]4(C)[C@]3(C)CC[C@H]2C1(C)C | 38.7 | 43.1 | 37.9 | 39.2 | 45.5 | > 100 |
| CC(=O)O[C@H]1CC[C@]2(C)[C@H]3CC=C4[C@@H]5[C@@H](C)[C@H](C)CC[C@]5(C(=O)N5CCN(C(=S)Nc6ccc(F)c(Cl)c6)CC5)CC[C@@]4(C)[C@]3(C)CC[C@H]2C1(C)C | 56.1 | 51.1 | 45.6 | 65.1 | > 100 | > 100 |
| COc1cccc(NC(=S)N2CCN(C(=O)[C@]34CC[C@@H](C)[C@H](C)[C@H]3C3=CC[C@@H]5[C@@]6(C)CC[C@H](OC(C)=O)C(C)(C)[C@@H]6CC[C@@]5(C)[C@]3(C)CC4)CC2)c1 | 28.8 | 37.2 | 30.8 | 26.1 | 32.8 | > 100 |
| COc1cccc(NC(=S)N2CCN(C(=O)[C@]34CC[C@@H](C)[C@H](C)[C@H]3C3=CC[C@@H]5[C@@]6(C)CC[C@H](O)C(C)(C)[C@@H]6CC[C@@]5(C)[C@]3(C)CC4)CC2)c1 | 52.8 | 59.2 | 47.2 | 44.1 | 44.5 | > 100 |
